Assay outcomes: PubChem, several laboratories
Diaphorase act: activates diaphorase or chemically reduces, flagging diaphorase assay artifacts; Diaphorase/resazurin coupled assay, resorufin fluorescence, 16 min; hits give high values; 1 = vehicle wells, 0 = NADH-free wells; activation factor at 20 µM; AID 1229; hit rate 0.005% among 190,000;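 active = diaphorase activity raised at least twofold by the compound at 20 µM; inactive = activation factor below 2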
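Material: Purified diaphorase enzyme from Clostridium kluyveri | Buffer or medium: 50 mM HEPES pH 7.4 with 4.542 mM MgCl2, 0.005% Tween 20 | Times: 16 min enzyme reaction, ambient temperature | Signal: Red resorufin fluorescence at 544/590 nm excitation/emission | Measure: Increased resorufin signal from activators or reducing compounds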
ROMK mod: modulates human ROMK potassium channel activity; Tet-inducible ROMK, thallium flux fluorescence; actives lie on both sides; B-score at 10 µM; hit rate 2% among 130,000; AID 1918;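 active = signal ratio slope over the read window, or its plate-corrected B-score, at least 3 SD from the plate mean, either direction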;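 also: B-score of the F/F0 ratio slope over 7 to 12 s after thallium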
Target sequence (P48048 whole entry, looked up): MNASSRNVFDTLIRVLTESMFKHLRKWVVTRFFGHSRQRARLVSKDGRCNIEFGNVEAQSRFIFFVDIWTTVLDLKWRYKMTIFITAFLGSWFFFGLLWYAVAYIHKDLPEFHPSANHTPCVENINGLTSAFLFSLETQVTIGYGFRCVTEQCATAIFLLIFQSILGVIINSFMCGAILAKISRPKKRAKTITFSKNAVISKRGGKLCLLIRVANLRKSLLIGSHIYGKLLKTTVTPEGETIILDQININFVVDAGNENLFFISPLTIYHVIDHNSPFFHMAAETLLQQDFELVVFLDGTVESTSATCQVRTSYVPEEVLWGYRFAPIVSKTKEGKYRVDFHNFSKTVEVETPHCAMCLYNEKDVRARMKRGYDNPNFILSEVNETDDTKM
KCC2 mod: modulates chloride dependent transport by human KCC2; Q9H2X9; hit rate 2.2% among 190,000; B-score of Tl+ flux slope (higher = more flux/activation; lower = inhibition) at 10 µM; KCC2 cells, thallium flux FluoZin-2 fluorescence; AID 1456;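 active = thallium flux slope and its plate-corrected score both differing from the plate sample mean at a set confidence after two filtering rounds, in either direction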;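 also: slope of fluorescence scaled to starting intensity during 10 to 20 s after thallium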
WT yeast gro inh: growth inhibition of WT yeast, mitochondrial fusion screen. mitochondrial fusion phenotypic screen, WT strain. inhibition, % at 10 µM. hit rate 2.1% among 190,000; in the data active = inhibition above about 58%; tested in S. cerevisiae
Lmaj promast: Leishmania major promastigote growth inhibition; Leishmania major promastigotes, resazurin fluorescence viability; inhibition, % at 10 µM; hit rate 9% among 200,000; in the data active = inhibition above about 50%;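 also: promastigotes grown with compound for 44 hours at 28 °C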
Diaphorase inh: inhibits diaphorase or chemically oxidizes, flagging diaphorase assay artifacts; AID 1217; hit rate 0.69% among 190,000; diaphorase resazurin-to-resorufin fluorescence, NADH, 16 min; bacterial (C. kluyveri) enzyme, not human; inhibition, % at 20 µM;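 active = primary screen inhibition at 20 µM above a set limit, cut at about 50% in these data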;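 also: plate controls were DMSO with full reaction for no effect and wells lacking NADH for full effect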
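System: Bacterial diaphorase enzyme (C. kluyveri) | Incubation: 16-min room-temperature incubation before reading | Benchmarks: No-NADH positive control and DMSO neutral control | Measured by: Resorufin fluorescence 544/590 nm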
ROMK retest: confirmation of human ROMK potassium channel modulators. shares compounds with ROMK mod. hit rate 54% among 3,000. ROMK thallium flux, fluorescence ratio; hits give low values. AID 1917. normalized thallium flux (F/F0 slope) at 10 µM;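 active = Flux at 10 µM at least 3 SD below or above vehicle control mean in one or both replicates; inconclusive = no clear call, values can overlap the other calls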
An asterisk follows results filed as active; u = inconclusive; x = no result shown. Only some compounds are listed: those with a hit (about 12% of all), similar ones and a draw of the others.

SMILES | Diaphorase act | ROMK mod | KCC2 mod | WT yeast gro inh | Lmaj promast | Diaphorase inh | ROMK retest
CCC(C)(C)c1ccc(OCCCC[n+]2cccc(C)c2C)c(C(C)(C)CC)c1 | x | x | x | x | x | x | 0.0369*
Nc1nn(-c2ccccc2)nc1C(=O)OCc1ccccc1F | 0.8 | x | -2.02 | 16.4 | 17.5 | 23.0 | x
Cc1ccc(NC(=O)C2CCCN2C(=O)NC2CCCCC2)cc1 (stereo not given) | 1 | 0.429 | 1.51 | -4.3 | -3.6 | 1.0 | x
CCCCCCCCCCCCCCCCn1cc[n+](CC(C)=O)c1 | 3* | -4.86* | 0.0889 | 97.9 | 100.3* | -201.3 | 0.063*
O=C(CN1CCNCC1)NCCSc1ccc(Cl)cc1 | 1 | -2.04* | -0.421 | -5.7 | 88.0* | -1.5 | 0.0675*
COc1cc(/C=C/[N+](=O)[O-])ccc1OCc1cccc(C(=O)O)c1 | 0.6 | -6.02* | -2.83 | -5.1 | -6.3 | 43.5 | 0.0369*
CCCn1c(SCC(=O)NCc2ccccc2)n[nH]c1=O | 1 | 0.929 | 0.112 | -0.1 | -7.2 | 2.7 | x
Cc1ccc(-c2c[n+](CC(=O)Nc3nc(-c4ccccc4)cs3)c3n2CCC3)cc1 | x | -4.62* | -2.43 | x | x | x | 0.0597*
COc1cccc(-n2c(SCc3ccccn3)nc3c(c2=O)SCC3)c1 | 0.9 | 1.14* | -1.5 | -6.6 | 1.2 | 12.7 | 0.0849
O=C(N/N=C/c1ccc(-c2ccc(Br)cc2)o1)c1ccc2c(c1)OCO2 | 1 | 1.98* | x | 7.6 | 29.2 | -1.2 | 0.0814
CN(CC(=O)NCCc1ccccc1)S(=O)(=O)c1ccccc1 | 1 | 0.0566 | 1.02 | 6.2 | -10.2 | 1.9 | x
O=C1CCCC(O)=C1C=NCc1ccccc1 | 1.1 | 0.38 | -0.529 | 0.3 | -1.6 | -11.0 | x
Cc1nn2c3c(cnc2c1-c1ccc(Cl)cc1)C(=O)CC(c1ccco1)C3 (stereo not given) | 0.8 | x | x | x | x | 15.5 | x
CC(C)N(Cc1nc(-c2ccccc2)no1)C(=O)C(C)(C)C | 0.9 | -0.684 | -0.598 | -1.8 | -4.6 | 6.2 | x
COc1ccccc1/C=N/N1C(=O)C(CC(=O)Nc2ccc([N+](=O)[O-])cc2OC)SC1=Nc1cccc(C)c1C (stereo not given) | 0.9 | 2.75* | 0.232 | -27.9 | 25.2 | 13.7 | 0.0887
CC(=O)Nc1nnc(CCS(=O)(=O)c2ccc(C)c(C)c2)s1 | 1.1 | 1.02 | 0.895 | -3.7 | 0.1 | -8.0 | x
O=C(Cc1cccs1)N(CC1CCCO1)C1(C(=O)NC2CCCC2)CCCCC1 (stereo not given) | 1 | -1.82* | -0.776 | -8.9 | 23.0 | 0.7 | u
Cc1cc(/C=C\c2nc(O)c([N+](=O)[O-])c(=O)[nH]2)c(C)n1-c1ccccc1 | 0.7 | -0.0987 | 0.115 | 5.7 | -3.6 | 29.9 | x
O=C(COC(=O)c1ccc[nH]c1=O)c1ccc(Cl)s1 | 0.8 | x | 0.0198 | 1.4 | -7.3 | 20.9 | x
CN(CC(=O)O)c1ccc(C(F)(F)F)cc1[N+](=O)[O-] | 1.2 | -0.0954 | -0.416 | 9.5 | -3.7 | -22.5 | x
COCCNC(=O)CCC(=O)NNc1nc2ccccc2c2nc(-c3ccccc3)nn12 | 1 | x | 0.456 | -3.6 | -1.7 | -4.6 | x
CC(=O)Nc1ccc(CN2CCCC(CO)(Cc3cccc(Cl)c3)C2)cc1 (stereo not given) | x | x | -0.41 | x | x | x | x
Oc1ccccc1-c1nc(NCCN2CCOCC2)c2ccccc2n1 | 1 | -3.67* | x | 36.0 | 49.5 | 2.8 | 0.0725
O=C(CN1CCN(c2ccc([N+](=O)[O-])cc2)CC1)Nc1ccccn1 | 0.9 | -3.16* | x | 2.8 | -4.6 | 11.3 | 0.0539*
COC(=O)c1c(C)oc2ccc(NS(=O)(=O)c3cccs3)cc12 | 0.9 | -4.01* | -0.0612 | 2.6 | 0.3 | 13.6 | u
SMILES | Diaphorase act | ROMK mod | KCC2 mod | WT yeast gro inh | Lmaj promast | Diaphorase inh | ROMK retest
O=C(Cc1cccs1)NNC(=S)NCc1ccco1 | 0.8 | -9.36* | x | 3.9 | 2.7 | 17.4 | 0.0778
Cc1ccc(CC(=O)NCCS(=O)c2ccc(C)cc2)cc1 (stereo not given) | 0.9 | 0.507 | x | -9.9 | -8.1 | 9.0 | x
C/C(=N\OC(=O)C1CC1)C1CC1c1ccc(F)cc1 (stereo not given) | 0.9 | -0.238 | 0.147 | 9.7 | -4.3 | 14.2 | x
C=CCOc1c(Br)cc(/C=N/O)cc1OCC | 0.9 | -3.78* | -0.731 | -5.7 | 27.3 | 14.7 | 0.0574*
Cn1nc(C(F)(F)F)c(C#N)c1N1CCN(c2ccccc2)CC1 | 0.8 | -3.07* | -1.97 | 35.5 | 4.7 | 18.3 | 0.0633*
O=C(Cn1nnc(-c2ccccc2Cl)n1)N/N=C/c1ccc(-c2cccc(Cl)c2)o1 | 1 | -0.382 | 0.555 | 11.6 | -5.0 | 4.0 | x
Cc1cccc(Cn2cnc3c(nnn3Cc3ccc(Cl)cc3)c2=O)c1 | 1 | -0.938 | x | 7.0 | -3.4 | 3.0 | x
O=C(CNC(=O)c1ccco1)OCC(=O)c1ccc(Cl)cc1Cl | x | 0.761 | x | -2.5 | -20.3 | x | x
COCCNCCOc1ccc(C)cc1[N+](=O)[O-] | 0.9 | 0.684 | -0.797 | 13.0 | 1.3 | 14.3 | x
O=[N+]([O-])c1ccc2[nH]c3nc4ccccc4nc3c2c1 | x | x | 0.225 | x | x | x | x
COc1ccc(Cc2c(O)nc(SCC(=O)N3CCCCCC3)[nH]c2=O)cc1 | 0.9 | -0.16 | -0.509 | -11.3 | 1.3 | 6.4 | x
CCCn1c(=N)n(CC(O)COc2cccc(C)c2)c2ccccc21 (stereo not given) | 0.9 | -3.44* | x | 7.9 | 95.6* | 14.3 | 0.0508*
CC(=O)c1ccc(NC(=O)C2CC(=O)N(C(C)C)C2)cc1 (stereo not given) | 0.9 | -0.0434 | -0.00236 | 1.4 | -6.2 | 5.8 | x
O=C1CCCc2nc3c(cc21)C(O)Oc1c-3ccc2ccccc12 (stereo not given) | 1 | -0.931 | -0.329 | 7.7 | -8.5 | 3.5 | x
O=C(CNc1ccccc1Cl)N/N=C1\CCCc2ccccc21 | 0.9 | 0.416 | -0.0944 | -2.8 | -5.3 | 7.4 | x
CC1CCc2nc(NC(=O)CN3CCN(c4ccccc4)CC3)sc2C1 (stereo not given) | 0.8 | -1.47 | 0.734 | 49.5 | -4.3 | 18.2 | x
OC(C#CCCN1CCCCC1)(c1ccccc1)C1CCCCC1 (stereo not given) | x | x | 0.523 | x | x | x | 0.0625*
COc1ccc(-c2nnc3ccc(SCC(=O)NCC4CCCO4)nn23)cc1 (stereo not given) | 0.8 | -6.07* | 0.475 | 16.6 | 15.2 | 15.0 | 0.0702
O=C1c2ccccc2-c2onc3ccc(N4CCCC4)c1c23 | 0.7 | -5.59* | -1.71 | 41.8 | 44.8 | 33.4 | 0.0604*
CCOc1cc(CNc2ccc(S(N)(=O)=O)cc2)ccc1OCC(=O)NC(C)(C)C | 0.9 | -0.375 | 1.57 | 8.2 | -1.9 | 9.0 | x
CCn1c(COc2ccccc2C)nnc1SCC(=O)CC(=O)Nc1ccccc1 | 0.9 | x | 0.057 | 44.5 | -5.9 | 11.0 | x
Cn1c(=O)c2c(SCC(=O)N3CCOCC3)nc(CC(C)(C)C)nc2n(C)c1=O | 0.8 | x | x | 2.0 | 8.8 | 24.6 | x
O=S(=O)([N-]c1nc2ccccc2nc1-n1cc[n+](Cc2ccccc2)c1)c1ccc(Cl)cc1 | x | x | 0.664 | x | x | x | x
